One may read the IC50 as the concentration that inhibits the measured activity by half.

The results in this text go back to ChEMBL document CHEMBL3758106, “Antitumor Activity of Americanin A Isolated from the Seeds of Phytolacca americana by Regulating the ATM/ATR Signaling Pathway and the Skp2-p27 Axis in Human Colon Cancer Cells” (J Nat Prod, 2015).

A short description of assay [1]: Antiproliferative activity against human HCT116 cells after 24 to 72 hrs by SRB assay. It counts as functional, cell-based. The settings on record: HCT-116. Put shortly: (§1)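 Cells grown in 96-well plates (RPMI 1640; MRC-5 in MEM, 10% FBS, antibiotics) with compound […]; fixed in 10% TCA 30 min at 4 °C, stained 0.4% SRB in 1% acetic acid 1 h, dye dissolved in 10 mM Tris pH 10.0, A515 read; viability as % of solvent control, IC50 by nonlinear regression; mean of three independent experiments.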

Another assay deals with A549. Put plainly: Antiproliferative activity against human A549 cells after 24 to 72 hrs by SRB assay. It counts as functional, cell-based. Put shortly: as §1
A short description of assay [2]: Antiproliferative activity against human HCT116 cells assessed as cell viability after 48 hrs by SRB assay. The note with it: HCT-116, 48 h. It is filed as functional, cell-based. The gist of the method: (§2)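 HCT116 cells in 96-well plates exposed 24, 48 or 72 h; TCA fixation, 0.4% SRB staining, dye solubilised in 10 mM Tris pH 10.0, absorbance at 515 nm; viability relative to solvent-treated control.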
Background: The SRB assay estimates cell density from bound dye.

The subject of the next assay is CAKI-1. Put plainly: Antiproliferative activity against human CAKI-1 cells after 24 to 72 hrs by SRB assay. It counts as functional, cell-based. The gist of the method: as §1
A short description of assay [3]: Antiproliferative activity against human HCT116 cells assessed as cell viability after 72 hrs by SRB assay. It counts as functional, cell-based. The note with it: HCT-116, 72 h. The gist of the method:
as §2

Assay [4] can be described thus: Antiproliferative activity against p53-null human HCT116 cells assessed as cell viability after 72 hrs by SRB assay. The note with it: HCT-116, 72 h. It counts as functional, cell-based. Put shortly:
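p53 wild-type and p53-null HCT116 cells in 96-well plates treated 72 h; SRB assay (TCA fix, SRB stain, Tris pH 10.0 solubilisation, A515); viability vs solvent control, IC50 by nonlinear regression.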

For the next assay, the system named is MRC5. Put plainly: Cytotoxicity against human MRC5 cells after 24 to 72 hrs by SRB assay. It counts as cell-based. The gist of the method:
as §1

In another assay the test system is K562. Put plainly: Antiproliferative activity against human K562 cells after 24 to 72 hrs by SRB assay. It counts as functional, cell-based. The gist of the method:
as §1

Assay [5] can be described thus: Antiproliferative activity against human HCT116 cells assessed as cell viability after 24 hrs by SRB assay. The note with it: HCT-116, 24 h. It is filed as functional, cell-based. The gist of the method: as §2
The nature of assay [6]: Antiproliferative activity against human HCT15 cells after 24 to 72 hrs by SRB assay. It counts as functional, cell-based. The note with it: HCT-15. The gist of the method: as §1
Another assay relates to SW480. Put plainly: Antiproliferative activity against human SW480 cells after 24 to 72 hrs by SRB assay. It counts as functional, cell-based. Put shortly: as §1
Another assay relates to RKO. Put plainly: Antiproliferative activity against human RKO cells after 24 to 72 hrs by SRB assay. It is filed as functional, cell-based. The gist of the method: as §1
Assay [7] in a line: Antitumor activity against human HCT116 cells xenografted in nude mouse assessed as tumor growth inhibition at 10 mg/kg, ip administered once per week measured on day 41. It is filed as functional. The note with it: HCT-116, ip, 984 h, read-out: TGI. Put shortly: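 Nude mice given 2 × 10^6 HCT116 cells subcutaneously in flank; at ~120 mm3 randomised, six per group; ip dosing in 200 μL, test agent 5 or 10 mg/kg three times weekly, irinotecan 10 mg/kg once weekly; tumour volume measured twice weekly to day 41; body weight tracked for toxicity.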
For orientation: Xenograft models place foreign cells or tissue in a host animal.

For assay [8], the system named is HCT-116. Put plainly: Induction of apoptosis in human HCT116 cells assessed as early apoptotic cells at 1 mM after 48 hrs by annexin V-FITC/propidium iodide staining-based flow cytometric analysis (reference value: 1.1%). It is filed as functional. (In general: A flow cytometer gives signals particle by particle.)
The test system of assay [9] is HCT-116. Put plainly: Induction of apoptosis in human HCT116 cells assessed as viable cells at 1 mM after 48 hrs by annexin V-FITC/propidium iodide staining-based flow cytometric analysis (reference value: 87.4%). It counts as functional. The settings on record: HCT-116, 48 h, read-out: Activity.
In assay [10] the test system is HCT-116. Put plainly: Induction of reactive oxygen species in human HCT116 cells at 1 mM after 48 hrs by DCFH-DA staining-based flow cytometric analysis (reference value: 5.1%). It counts as functional. Put shortly: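 HCT116 cells seeded overnight, then exposed to test compounds, alone or with NAC, for 48 h in complete medium. Loaded with 20 μM DCFH-DA for 30 min; intracellular ROS in 20 000 cells per group read by flow cytometry as histograms.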

In assay [11] the test system is HCT-116. Put plainly: Induction of apoptosis in human HCT116 cells assessed as late apoptotic cells at 1 mM after 48 hrs by annexin V-FITC/propidium iodide staining-based flow cytometric analysis (reference value: 7.2%). It is filed as functional.
Assay [12] relates to HCT-116. Put plainly: Induction of apoptosis in human HCT116 cells assessed as dead cells at 1 mM after 48 hrs by annexin V-FITC/propidium iodide staining-based flow cytometric analysis (reference value: 4.2%). It is filed as functional.

Molecules are shown by their SMILES.

`CC(=O)/C=C/C=C/c1ccc2c(c1)O[C@@H](CO)[C@H](c1ccc(O)c(O)c1)O2` returned a half-inhibitory concentration (IC50) in assay [1] of over 100 µM.
The same measure, in the same setting: then `O=C/C=C/c1ccc2c(c1)[C@@H](CO)[C@H](c1ccc(O)c(O)c1)O2`, with 10.4 µM.
As to `COc1cc([C@@H]2c3cc4c(cc3[C@@H](O[C@@H]3O[C@@H]5CO[C@@H](C)O[C@H]5[C@H](O)[C@H]3O)[C@H]3COC(=O)[C@H]23)OCO4)cc(OC)c1O` [ETOPOSIDE], the IC50 worked out at 0.8 µM in the assay with A549; 3.3 µM in [1]; 2.3 µM in assay [2]; 1.1 µM in the assay on CAKI-1; 0.3 µM in assay [3]; 3.1 µM in assay [4]. Further, the values for the IC50 (in the assay with MRC5; in the assay with K562; in assay [5]) were over 20 µM, 6.7 µM and over 20 µM, respectively.
On to `CCc1c2c(nc3ccc(OC(=O)N4CCC(N5CCCCC5)CC4)cc13)-c1cc3c(c(=O)n1C2)COC(=O)[C@]3(O)CC` [IRINOTECAN], for which the IC50 in [1] amounted to 2 µM; in [6] it was 8.5 µM; with SW480, 12.3 µM; with RKO, 6.2 µM. The inhibition in vivo at 10 mg/kg in [7] came out at 68.6%.
In the case of `O=C/C=C/c1ccc2c(c1)O[C@@H](CO)[C@H](c1ccc3c(c1)O[C@@H](CO)[C@H](c1ccc(O)c(O)c1)O3)O2`, half-maximal inhibition in assay [1] (IC50) was put at 10.9 µM.
For the compound `CC(=O)N[C@@H](CS)C(=O)O` [ACETYLCYSTEINE], the Activity is reported as 1.1% with HCT-116 [8], 6% in the assay with HCT-116 [10], 8.5% with HCT-116 [11] and 4.9% in the assay on HCT-116 [12]. In addition, in the assay on HCT-116 [9], the viability at 1000 µM was found to be 85.6%.
Regarding `COc1ccc([C@@H]2Oc3ccc(/C=C/C=O)cc3O[C@H]2COC(C)=O)cc1OC`, half-maximal inhibition in [1] (IC50) was put at 5.6 µM.
Compound `COc1ccc([C@@H]2Oc3ccc(/C=C/C=O)cc3O[C@H]2CO)cc1OC` displayed an IC50 in assay [1] of 4 µM.
`COc1ccc([C@@H]2Oc3ccc(C=O)cc3O[C@H]2CO)cc1OC`: in assay [1], the concentration for half-maximal inhibition (IC50) is over 100 µM.
